In ChEMBL document CHEMBL4732114, “Design and structural optimization of novel 2H-benzo[h]chromene derivatives that target AcrB and reverse bacterial multidrug resistance” (Eur J Med Chem, 2021):
≈ marks a conversion by molar mass, not a printed value.

Experiments:
[1] = target: T1, Multidrug efflux pump subunit AcrB (Escherichia coli (strain K12)) (UniProt P31224); test: Inhibition of AcrB in multidrug-resistant Escherichia coli BW25113 assessed as potentiation of erythromycin-induced antibacterial activity by measuring erythromycin MIC at 8 ug/ml by checkerboard titration method (reference value: 64 ug/ml); conditions: dose 8.0 µg/ml
T1 sequence (whole entry): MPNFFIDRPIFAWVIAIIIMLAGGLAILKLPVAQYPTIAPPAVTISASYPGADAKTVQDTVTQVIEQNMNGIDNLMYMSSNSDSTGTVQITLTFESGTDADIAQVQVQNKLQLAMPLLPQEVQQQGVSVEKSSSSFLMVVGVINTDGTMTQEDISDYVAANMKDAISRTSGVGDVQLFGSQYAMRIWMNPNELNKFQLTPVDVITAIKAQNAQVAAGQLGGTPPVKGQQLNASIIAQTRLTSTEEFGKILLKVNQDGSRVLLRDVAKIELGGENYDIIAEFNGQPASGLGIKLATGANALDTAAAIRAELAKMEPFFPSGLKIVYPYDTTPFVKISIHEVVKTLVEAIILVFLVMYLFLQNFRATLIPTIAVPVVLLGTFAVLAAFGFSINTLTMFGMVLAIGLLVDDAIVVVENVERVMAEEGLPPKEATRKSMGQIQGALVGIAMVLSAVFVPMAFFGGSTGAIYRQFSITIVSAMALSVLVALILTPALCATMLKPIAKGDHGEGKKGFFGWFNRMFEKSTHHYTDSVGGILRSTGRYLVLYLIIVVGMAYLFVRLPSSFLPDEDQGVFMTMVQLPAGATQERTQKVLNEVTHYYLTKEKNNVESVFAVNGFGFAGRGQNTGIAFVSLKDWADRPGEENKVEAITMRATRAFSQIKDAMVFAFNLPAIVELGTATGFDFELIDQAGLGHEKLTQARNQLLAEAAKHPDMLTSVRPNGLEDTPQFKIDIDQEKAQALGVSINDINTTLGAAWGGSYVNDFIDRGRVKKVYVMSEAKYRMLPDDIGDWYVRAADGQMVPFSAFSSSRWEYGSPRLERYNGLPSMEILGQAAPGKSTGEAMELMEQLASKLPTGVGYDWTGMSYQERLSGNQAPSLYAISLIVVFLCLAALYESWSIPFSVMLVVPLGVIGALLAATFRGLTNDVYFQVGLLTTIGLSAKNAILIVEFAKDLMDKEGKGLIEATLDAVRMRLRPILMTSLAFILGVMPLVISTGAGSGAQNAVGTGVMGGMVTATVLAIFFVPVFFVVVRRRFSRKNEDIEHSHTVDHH

[2] = Toxicity in multidrug-resistant Escherichia coli BW25113 assessed as growth inhibition by two-fold broth dilution method
[3] = Toxicity in multidrug-resistant Escherichia coli BW25113 harboring AcrB deletion mutant assessed as growth inhibition by two-fold broth dilution method
[4] = target: T1, Multidrug efflux pump subunit AcrB (Escherichia coli (strain K12)); test: Inhibition of AcrB in multidrug-resistant Escherichia coli BW25113 assessed as potentiation of chloramphenicol-induced antibacterial activity by measuring chloramphenicol MIC at 8 ug/ml by checkerboard titration method (reference value: 8 ug/ml); conditions: dose 8.0 µg/ml
[5] = target: T1, Multidrug efflux pump subunit AcrB (Escherichia coli (strain K12)); test: Inhibition of AcrB in multidrug-resistant Escherichia coli BW25113 assessed as potentiation of chloramphenicol-induced antibacterial activity by measuring chloramphenicol MIC at 16 ug/ml by checkerboard titration method (reference value: 8 ug/ml); conditions: dose 16.0 µg/ml
[6] = target: T1, Multidrug efflux pump subunit AcrB (Escherichia coli (strain K12)); test: Inhibition of AcrB in multidrug-resistant Escherichia coli BW25113 assessed as potentiation of chloramphenicol-induced antibacterial activity by measuring chloramphenicol MIC at 64 ug/ml by checkerboard titration method (reference value: 8 ug/ml); conditions: dose 64.0 µg/ml
[7] = target: T1, Multidrug efflux pump subunit AcrB (Escherichia coli (strain K12)); test: Inhibition of AcrB in multidrug-resistant Escherichia coli BW25113 assessed as potentiation of chloramphenicol-induced antibacterial activity by measuring chloramphenicol MIC at 128 ug/ml by checkerboard titration method (reference value: 8 ug/ml); conditions: dose 128.0 µg/ml
[8] = target: T1, Multidrug efflux pump subunit AcrB (Escherichia coli (strain K12)); test: Inhibition of AcrB in multidrug-resistant Escherichia coli BW25113 assessed as potentiation of erythromycin-induced antibacterial activity by measuring erythromycin MIC at 64 ug/ml by checkerboard titration method (reference value: 64 ug/ml); conditions: dose 64.0 µg/ml
[9] = target: T1, Multidrug efflux pump subunit AcrB (Escherichia coli (strain K12)); test: Inhibition of AcrB in multidrug-resistant Escherichia coli BW25113 assessed as potentiation of erythromycin-induced antibacterial activity by measuring erythromycin MIC at 128 ug/ml by checkerboard titration method (reference value: 64 ug/ml); conditions: dose 128.0 µg/ml
[10] = target: T1, Multidrug efflux pump subunit AcrB (Escherichia coli (strain K12)); test: Inhibition of AcrB in multidrug-resistant Escherichia coli BW25113 assessed as potentiation of tetraphenylphosphonium-induced antibacterial activity by measuring tetraphenylphosphonium MIC at 16 ug/ml by checkerboard titration method (reference value: 1024 ug/ml); conditions: dose 16.0 µg/ml
[11] = target: T1, Multidrug efflux pump subunit AcrB (Escherichia coli (strain K12)); test: Inhibition of AcrB in multidrug-resistant Escherichia coli BW25113 assessed as potentiation of tetraphenylphosphonium-induced antibacterial activity by measuring tetraphenylphosphonium MIC at 32 ug/ml by checkerboard titration method (reference value: 1024 ug/ml); conditions: dose 32.0 µg/ml
[12] = target: T1, Multidrug efflux pump subunit AcrB (Escherichia coli (strain K12)); test: Inhibition of AcrB in multidrug-resistant Escherichia coli BW25113 assessed as potentiation of tetraphenylphosphonium-induced antibacterial activity by measuring tetraphenylphosphonium MIC at 64 ug/ml by checkerboard titration method (reference value: 1024 ug/ml); conditions: dose 64.0 µg/ml
[13] = target: T1, Multidrug efflux pump subunit AcrB (Escherichia coli (strain K12)); test: Inhibition of AcrB in multidrug-resistant Escherichia coli BW25113 assessed as potentiation of tetraphenylphosphonium-induced antibacterial activity by measuring tetraphenylphosphonium MIC at 128 ug/ml by checkerboard titration method (reference value: 1024 ug/ml); conditions: dose 128.0 µg/ml
[14] = target: T1, Multidrug efflux pump subunit AcrB (Escherichia coli (strain K12)); test: Inhibition of AcrB in multidrug-resistant Escherichia coli BW25113 assessed as potentiation of levofloxacin-induced antibacterial activity by measuring levofloxacin MIC at 8 ug/ml by checkerboard titration method (reference value: 0.06 ug/ml); conditions: dose 8.0 µg/ml
[15] = target: T1, Multidrug efflux pump subunit AcrB (Escherichia coli (strain K12)); test: Inhibition of AcrB in multidrug-resistant Escherichia coli BW25113 assessed as potentiation of levofloxacin-induced antibacterial activity by measuring levofloxacin MIC at 16 ug/ml by checkerboard titration method (reference value: 0.06 ug/ml); conditions: dose 16.0 µg/ml
[16] = target: T1, Multidrug efflux pump subunit AcrB (Escherichia coli (strain K12)); test: Inhibition of AcrB in multidrug-resistant Escherichia coli BW25113 assessed as potentiation of levofloxacin-induced antibacterial activity by measuring levofloxacin MIC at 128 ug/ml by checkerboard titration method (reference value: 0.06 ug/ml); conditions: dose 128.0 µg/ml
Cell membrane = test: Induction of outer membrane permeabilization in wild type Escherichia coli BW25113 assessed as increase in nitrocefin hydrolysis at 128 ug/ml in presence of CCCP by spectroscopic analysis; conditions: dose 128 µg/ml
How it was run: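 Intact E. coli were treated with 10 μM CCCP to block nitrocefin efflux, then given compound, nothing, or polymyxin B as permeabilizer control. Nitrocefin was added, and hydrolysis by periplasmic β-lactamase was followed as the rise in absorbance at 490 nm. Duplicate experiments were run on different days.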

[17] = target: T1, Multidrug efflux pump subunit AcrB (Escherichia coli (strain K12)); conditions: Escherichia coli BW25113; dose 8.0 µg/ml

SMILES	MIC [1] [µg/mL]	MIC [2] [µg/mL]	MIC [3] [µg/mL]	MIC [4] [µg/mL]	MIC [5] [µg/mL]	MIC [6] [µg/mL]	MIC [7] [µg/mL]	MIC [8] [µg/mL]	MIC [9] [µg/mL]	MIC [10] [µg/mL]	MIC [11] [µg/mL]	MIC [12] [µg/mL]	MIC [13] [µg/mL]	MIC [14] [µg/mL]	MIC [15] [µg/mL]	MIC [16] [µg/mL]	Activity (Cell membrane)	MIC [17] [µg/mL]
CC1CN(C(=O)c2cc3c(OCc4ccc(Br)cc4)cccc3c3c2CCC(C)(C)O3)CC(C)O1 (stereo unspecified)	64	> 512	> 128	8	8	8	8	64	32	1020	1020	1020	512	0.06	0.06	0.06	Not Active	16 (≈ 29.7 µM)
CC1(C)CCc2c(Cn3cnnn3)cc3c(OCc4ccccc4)cccc3c2O1	64	> 512	> 128	8	8	4	4	64	64	1020	1020	1020	1020	0.06	0.06	0.03	–	16 (≈ 40 µM)
CC1CN(C(=O)c2cc3c(OCc4c(Cl)cccc4Cl)cccc3c3c2CCC(C)(C)O3)CC(C)O1 (stereo unspecified)	64	–	–	8	8	8	8	64	64	1020	1020	1020	1020	0.03	0.03	0.03	–	16 (≈ 30.3 µM)
C=CC(=O)Nc1ccc(COc2cccc3c4c(c(Cn5cnnn5)cc23)CCC(C)(C)O4)cc1	64	> 512	> 128	8	8	4	4	32	32	1020	1020	1020	1020	0.06	0.06	0.06	–	16 (≈ 34.1 µM)
CC1(C)CCc2c(-c3nnco3)cc3c(OCc4ccc([N+](=O)[O-])cc4)cccc3c2O1	64	> 512	> 128	8	8	8	4	32	32	1020	1020	1020	1020	0.06	0.06	0.06	–	16 (≈ 37.1 µM)
Cc1ccccc1COc1cccc2c3c(c(-c4nnco4)cc12)CCC(C)(C)O3	64	> 512	> 128	8	8	8	8	32	16	512	512	512	256	0.06	0.06	0.06	–	16 (≈ 40 µM)
CNC(=O)c1ccc(COc2cccc3c4c(c(Cn5cnnn5)cc23)CCC(C)(C)O4)cc1	64	> 512	> 128	8	8	4	4	64	32	1020	1020	1020	1020	0.06	0.06	0.06	–	16 (≈ 35 µM)
CC1(C)CC(=O)c2ccc(OCC(=O)Nc3ccc(C#N)c(C(F)(F)F)c3)cc2O1	64	> 512	> 128	8	8	4	–	64	–	1020	512	256	–	0.06	0.06	–	–	16 (≈ 38.2 µM)
